Data set [1] addresses Transient receptor potential cation channel subfamily V member 1 (Homo sapiens, UniProt Q8NER1). The data set can be described thus: Antagonist activity at human recombinant TRPV1 receptor expressed in human 1321 cells assessed as inhibition of capsaicin-induced in intracellular calcium levels by FLIPR assay. It counts as functional, cell-based. In general terms: A change in cytosolic calcium serves as a functional read-out for many receptors and channels.

A short description of data set [2]: Half life in rat at 10 umol/kg, iv. The format is ADME, organism-based. As to conditions: in vivo. The gist of the method:
(§1)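 Rat pharmacokinetics after 10 µmol/kg dosing, three animals per group for each of the iv and oral routes. Parameters reported are Vb (iv), CLp, t1/2 (iv), oral Cmax and oral bioavailability.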

Data set [3] in a line: Ratio of drug level in brain to plasma in rat at 10 umol/kg, iv and po. It counts as ADME, organism-based. As to conditions: read-out: BPR.
Data set [4] is described as follows: Cmax in rat at 10 umol/kg, po. Details: dose 10 umol/kg, route oral. As to conditions: in vivo. It counts as ADME, organism-based. An outline of the steps:
as §1

A short description of data set [5]: Terminal phase volume of distribution […] in rat at 10 umol/kg, iv. The format is ADME, organism-based. Particulars: in vivo, read-out: Vbeta. An outline of the steps: as §1
Data set [6] in a line: Bioavailability in rat at 10 umol/kg, po. The format is ADME, organism-based. As to conditions: in vivo. An outline of the steps: as §1
A short description of data set [7]: Plasma clearance in rat at 10 umol/kg, iv and po. It counts as ADME, organism-based. The gist of the method: as §1
A further data set has as its system Salmonella typhimurium. The data set can be described thus: Mutagenic activity in Salmonella Typhimurium by Ames test. The format is toxicity, organism-based. Particulars: salmonella enterica subsp. enterica serovar typhimurium. A general note: The Ames test uses bacterial strains that need an amino acid and regain growth without it when mutated back.
The test system of data set [8] is Rattus norvegicus. Put plainly: Analgesic activity against carrageenan-induced thermal hyperalgesia in Sprague-Dawley rat assessed as paw withdrawal latency at 10 umol/kg, po by hotbox assay. It counts as functional.
Data set [9] addresses Voltage-gated inwardly rectifying potassium channel KCNH2 (Homo sapiens, UniProt Q12809). The data set can be described thus: Inhibition of human ERG.
Data set [10] is described as follows: Inhibition of human cytochrom P450. The format is ADME.
The test system of a further data set is Canis familiaris. Put plainly: Cardiotoxicity in anesthetized dog assessed as effect on hemodynamics at 57 times Cmax concentration. Particulars: in vivo.
The target of data set [11] is T1, Transient receptor potential cation channel subfamily V member 3 (Homo sapiens, UniProt Q8NET8).
T1 sequence (Q8NET8 whole entry): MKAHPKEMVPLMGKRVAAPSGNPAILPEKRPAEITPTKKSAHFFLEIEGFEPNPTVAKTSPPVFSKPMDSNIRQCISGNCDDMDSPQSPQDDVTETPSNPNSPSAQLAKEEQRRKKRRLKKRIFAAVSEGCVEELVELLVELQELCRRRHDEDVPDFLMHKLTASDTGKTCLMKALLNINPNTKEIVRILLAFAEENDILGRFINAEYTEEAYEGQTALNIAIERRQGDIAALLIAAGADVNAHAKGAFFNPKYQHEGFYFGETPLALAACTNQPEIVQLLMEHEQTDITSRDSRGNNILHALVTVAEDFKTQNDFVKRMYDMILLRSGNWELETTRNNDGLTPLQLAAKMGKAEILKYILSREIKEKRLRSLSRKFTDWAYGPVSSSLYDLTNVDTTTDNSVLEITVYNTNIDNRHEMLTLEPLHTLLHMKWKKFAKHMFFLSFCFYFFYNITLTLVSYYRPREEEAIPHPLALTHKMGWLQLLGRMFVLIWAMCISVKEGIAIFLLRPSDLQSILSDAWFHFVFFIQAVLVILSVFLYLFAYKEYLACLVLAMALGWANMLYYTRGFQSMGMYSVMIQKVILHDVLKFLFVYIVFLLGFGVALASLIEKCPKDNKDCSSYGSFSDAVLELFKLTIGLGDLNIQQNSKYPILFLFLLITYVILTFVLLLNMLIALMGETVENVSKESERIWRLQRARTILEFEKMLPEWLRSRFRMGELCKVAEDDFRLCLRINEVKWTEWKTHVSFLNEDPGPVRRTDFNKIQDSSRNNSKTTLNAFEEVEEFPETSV
The data set can be described thus: Antagonist activity at human TRPV3 receptor. It counts as functional.

The target of data set [12] is Transient receptor potential cation channel subfamily M member 8 (Homo sapiens, UniProt Q7Z2W7). The data set can be described thus: Antagonist activity at human TRPM8 receptor. The format is functional.
For data set [13], the target named is T2, Transient receptor potential cation channel subfamily V member 2 (Rattus norvegicus, UniProt Q9WUD2).
T2 sequence (Q9WUD2 whole entry): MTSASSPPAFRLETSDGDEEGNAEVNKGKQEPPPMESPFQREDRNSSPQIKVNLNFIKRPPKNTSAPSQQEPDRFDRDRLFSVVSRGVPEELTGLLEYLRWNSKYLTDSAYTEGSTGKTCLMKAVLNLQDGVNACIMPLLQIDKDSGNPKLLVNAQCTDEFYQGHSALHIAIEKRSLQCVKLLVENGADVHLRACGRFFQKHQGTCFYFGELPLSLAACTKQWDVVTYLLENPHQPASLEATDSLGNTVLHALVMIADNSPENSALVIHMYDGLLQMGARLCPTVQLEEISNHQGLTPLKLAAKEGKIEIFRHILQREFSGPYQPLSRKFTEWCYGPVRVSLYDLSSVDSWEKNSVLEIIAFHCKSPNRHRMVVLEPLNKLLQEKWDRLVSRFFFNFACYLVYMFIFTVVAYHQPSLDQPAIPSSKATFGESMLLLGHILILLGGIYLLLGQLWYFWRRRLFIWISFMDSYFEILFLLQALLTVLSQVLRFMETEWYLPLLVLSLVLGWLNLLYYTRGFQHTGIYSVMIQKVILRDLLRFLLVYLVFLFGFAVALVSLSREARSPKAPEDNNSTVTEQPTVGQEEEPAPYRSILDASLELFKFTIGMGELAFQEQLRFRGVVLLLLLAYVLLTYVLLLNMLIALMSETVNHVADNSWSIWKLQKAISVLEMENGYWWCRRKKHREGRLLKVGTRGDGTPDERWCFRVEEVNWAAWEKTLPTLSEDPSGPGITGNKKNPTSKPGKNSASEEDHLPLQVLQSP
The data set can be described thus: Antagonist activity at rat TRPV2 receptor. It counts as functional.

In data set [14] the target is Transient receptor potential cation channel subfamily V member 4 (Homo sapiens, UniProt Q9HBA0). The data set can be described thus: Antagonist activity at human TRPV4 receptor. The format is functional.
In data set [15] the test system is Rattus norvegicus. Put plainly: Analgesic activity in po dosed rat osteoarthritis model. It counts as functional.

Broadly, the IC50 is the midpoint of a concentration-inhibition curve. One may read the half-life as the time needed for the level to fall by half in the phase considered. Usually Cmax stands for the highest concentration seen after dosing. In general, bioavailability refers to the share of a dose that reaches the circulation, judged against a reference dose that is usually intravenous. Low readings indicate poor availability, high ones good availability. As a reminder, the ED50 is the dose that gives a 50% effect, or the effect in half of the subjects.

Chain of Transient receptor potential cation channel subfamily V member 1 (Q8NER1 whole entry): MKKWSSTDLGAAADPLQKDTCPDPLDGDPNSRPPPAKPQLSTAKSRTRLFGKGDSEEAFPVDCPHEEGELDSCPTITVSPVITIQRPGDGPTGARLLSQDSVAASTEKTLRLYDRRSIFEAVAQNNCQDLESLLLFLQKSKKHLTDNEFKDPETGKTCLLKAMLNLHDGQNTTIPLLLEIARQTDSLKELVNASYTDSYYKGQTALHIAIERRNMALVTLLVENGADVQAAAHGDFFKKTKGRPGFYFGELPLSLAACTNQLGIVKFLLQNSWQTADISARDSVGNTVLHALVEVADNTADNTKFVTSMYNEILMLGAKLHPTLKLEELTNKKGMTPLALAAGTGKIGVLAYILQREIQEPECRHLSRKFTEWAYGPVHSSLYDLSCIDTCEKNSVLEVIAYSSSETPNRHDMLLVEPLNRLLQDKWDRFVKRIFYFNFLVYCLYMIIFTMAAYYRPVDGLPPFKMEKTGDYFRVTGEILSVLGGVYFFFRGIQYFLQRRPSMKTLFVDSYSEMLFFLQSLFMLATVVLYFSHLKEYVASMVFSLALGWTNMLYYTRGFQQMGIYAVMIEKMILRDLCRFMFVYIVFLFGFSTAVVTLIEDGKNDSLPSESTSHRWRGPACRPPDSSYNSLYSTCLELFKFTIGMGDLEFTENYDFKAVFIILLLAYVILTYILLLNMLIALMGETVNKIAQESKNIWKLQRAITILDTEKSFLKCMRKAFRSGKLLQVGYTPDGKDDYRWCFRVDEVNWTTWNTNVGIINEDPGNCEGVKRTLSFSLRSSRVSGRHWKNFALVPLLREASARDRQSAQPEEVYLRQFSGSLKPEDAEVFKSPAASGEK
Chain of Transient receptor potential cation channel subfamily V member 4 (Q9HBA0 whole entry): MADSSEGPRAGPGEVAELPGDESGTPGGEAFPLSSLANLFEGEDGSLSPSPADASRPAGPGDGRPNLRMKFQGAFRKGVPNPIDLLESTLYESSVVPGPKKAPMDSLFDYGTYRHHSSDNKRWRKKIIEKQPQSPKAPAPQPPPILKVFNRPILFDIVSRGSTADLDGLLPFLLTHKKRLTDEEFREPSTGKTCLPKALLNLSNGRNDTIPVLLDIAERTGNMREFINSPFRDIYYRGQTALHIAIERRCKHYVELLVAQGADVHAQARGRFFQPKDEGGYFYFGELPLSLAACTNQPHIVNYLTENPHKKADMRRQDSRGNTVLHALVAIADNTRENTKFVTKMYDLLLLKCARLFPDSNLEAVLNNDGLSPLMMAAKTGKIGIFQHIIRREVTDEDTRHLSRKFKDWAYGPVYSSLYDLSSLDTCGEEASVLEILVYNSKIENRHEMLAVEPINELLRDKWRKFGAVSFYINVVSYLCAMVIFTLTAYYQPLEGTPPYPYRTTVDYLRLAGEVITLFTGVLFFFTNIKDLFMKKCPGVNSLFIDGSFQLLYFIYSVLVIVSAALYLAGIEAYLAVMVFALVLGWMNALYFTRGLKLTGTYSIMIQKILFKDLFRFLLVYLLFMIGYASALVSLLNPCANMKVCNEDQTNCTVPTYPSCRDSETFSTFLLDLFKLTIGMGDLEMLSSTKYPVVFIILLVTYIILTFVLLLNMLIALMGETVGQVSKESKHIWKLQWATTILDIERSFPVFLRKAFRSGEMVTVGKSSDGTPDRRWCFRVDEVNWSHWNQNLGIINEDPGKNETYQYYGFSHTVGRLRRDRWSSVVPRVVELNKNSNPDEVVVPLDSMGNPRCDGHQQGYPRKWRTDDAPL
Chain of Voltage-gated inwardly rectifying potassium channel KCNH2 (Q12809 whole entry): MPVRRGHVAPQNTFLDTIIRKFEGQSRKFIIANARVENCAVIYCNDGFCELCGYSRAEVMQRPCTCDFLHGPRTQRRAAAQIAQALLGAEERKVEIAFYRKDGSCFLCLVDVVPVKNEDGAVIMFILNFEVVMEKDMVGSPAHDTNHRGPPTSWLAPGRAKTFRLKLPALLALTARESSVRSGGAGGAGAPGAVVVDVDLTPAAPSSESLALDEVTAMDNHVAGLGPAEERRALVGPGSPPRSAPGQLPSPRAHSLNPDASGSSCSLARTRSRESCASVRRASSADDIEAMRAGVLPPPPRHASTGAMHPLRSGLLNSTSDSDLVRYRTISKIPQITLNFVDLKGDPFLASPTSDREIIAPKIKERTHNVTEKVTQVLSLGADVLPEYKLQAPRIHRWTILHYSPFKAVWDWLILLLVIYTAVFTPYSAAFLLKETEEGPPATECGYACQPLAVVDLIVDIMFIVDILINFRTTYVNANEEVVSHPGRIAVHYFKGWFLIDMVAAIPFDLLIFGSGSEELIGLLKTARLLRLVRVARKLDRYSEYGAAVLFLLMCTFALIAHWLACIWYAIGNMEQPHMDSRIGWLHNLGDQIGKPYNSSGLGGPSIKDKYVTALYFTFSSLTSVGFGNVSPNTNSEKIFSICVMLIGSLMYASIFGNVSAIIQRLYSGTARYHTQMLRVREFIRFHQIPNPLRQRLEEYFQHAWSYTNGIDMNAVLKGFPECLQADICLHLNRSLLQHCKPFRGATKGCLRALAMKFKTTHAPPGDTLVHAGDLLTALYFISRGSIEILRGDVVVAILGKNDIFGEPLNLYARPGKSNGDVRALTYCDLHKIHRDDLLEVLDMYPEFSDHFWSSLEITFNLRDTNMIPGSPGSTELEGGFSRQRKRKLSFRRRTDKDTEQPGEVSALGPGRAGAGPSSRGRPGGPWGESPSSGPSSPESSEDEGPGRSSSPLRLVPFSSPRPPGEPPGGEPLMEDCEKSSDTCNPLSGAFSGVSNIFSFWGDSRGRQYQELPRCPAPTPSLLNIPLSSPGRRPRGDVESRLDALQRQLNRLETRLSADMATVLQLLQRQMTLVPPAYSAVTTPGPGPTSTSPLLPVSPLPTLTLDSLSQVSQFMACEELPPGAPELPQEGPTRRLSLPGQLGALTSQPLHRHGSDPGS
Chain of Transient receptor potential cation channel subfamily M member 8 (Q7Z2W7 whole entry): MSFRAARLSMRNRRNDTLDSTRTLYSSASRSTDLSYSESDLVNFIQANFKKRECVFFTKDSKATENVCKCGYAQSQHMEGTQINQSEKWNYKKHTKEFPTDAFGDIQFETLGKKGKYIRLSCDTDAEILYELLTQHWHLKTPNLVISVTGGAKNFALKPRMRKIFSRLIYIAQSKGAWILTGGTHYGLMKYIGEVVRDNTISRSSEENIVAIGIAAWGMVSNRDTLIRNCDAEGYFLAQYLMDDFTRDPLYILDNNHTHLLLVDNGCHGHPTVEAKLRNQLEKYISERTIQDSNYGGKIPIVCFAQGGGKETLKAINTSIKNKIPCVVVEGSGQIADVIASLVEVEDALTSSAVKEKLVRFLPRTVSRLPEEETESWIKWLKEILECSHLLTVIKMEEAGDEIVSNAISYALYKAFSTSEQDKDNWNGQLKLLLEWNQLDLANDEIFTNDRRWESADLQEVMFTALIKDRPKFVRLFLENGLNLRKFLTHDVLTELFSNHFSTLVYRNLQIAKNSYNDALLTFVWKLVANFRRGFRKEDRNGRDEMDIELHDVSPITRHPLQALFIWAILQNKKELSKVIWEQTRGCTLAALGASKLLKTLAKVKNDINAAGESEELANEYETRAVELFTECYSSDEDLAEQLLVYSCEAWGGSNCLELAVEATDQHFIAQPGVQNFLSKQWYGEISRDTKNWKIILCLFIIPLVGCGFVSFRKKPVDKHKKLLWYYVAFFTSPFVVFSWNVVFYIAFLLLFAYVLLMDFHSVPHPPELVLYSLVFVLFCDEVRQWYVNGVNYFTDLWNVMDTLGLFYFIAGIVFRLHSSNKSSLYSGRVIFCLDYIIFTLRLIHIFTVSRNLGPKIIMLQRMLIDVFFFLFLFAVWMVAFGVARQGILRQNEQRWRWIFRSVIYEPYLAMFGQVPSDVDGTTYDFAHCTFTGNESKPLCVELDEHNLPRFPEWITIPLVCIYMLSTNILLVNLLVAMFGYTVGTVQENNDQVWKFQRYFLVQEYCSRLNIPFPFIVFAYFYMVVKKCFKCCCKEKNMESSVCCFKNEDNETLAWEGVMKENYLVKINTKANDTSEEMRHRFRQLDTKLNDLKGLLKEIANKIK

`OC1CCc2c(cccc2Nc2ncc(-c3ccc(C(F)(F)F)cc3)o2)C1` (stereo unspecified): in [1], the IC50 is 120 nM.
For the molecule `O=C1CCc2cccc(Nc3ncc(-c4ccc(C(F)(F)F)cc4)o3)c2C1`, the IC50 in data set [1] turned out to be 374 nM.
On the same count and under the same terms, the value for `Oc1ccc2cccc(Nc3ncc(-c4ccc(C(F)(F)F)cc4)o3)c2c1` was 5 nM; that for `Cc1ccc(-c2cnc(Nc3cccc4c3CC(O)CC4)o2)cc1` (stereo unspecified) was 62 nM; that for `OC1CCc2cccc(Nc3ncc(Cc4ccccc4)o3)c2C1` (stereo unspecified) was 1820 nM.
The same measure, in the same setting: the value for `Cc1ccccc1-c1cnc(Nc2cccc3c2CC(O)CC3)o1` (stereo unspecified) was 416 nM.
Same read-out and setting: the value for `COC1CCc2cccc(Nc3ncc(-c4ccc(C(F)(F)F)cc4)o3)c2C1` (stereo unspecified) was 150 nM.
On to `CC(C)(C)c1ccc(-c2cnc(Nc3cccc4c3CC(O)CC4)o2)cc1` (stereo unspecified), for which the IC50 in [1] came out at 26 nM.
The molecule `Cc1nc(Nc2cccc3c2C[C@@H](O)CC3)oc1-c1ccc(C(F)(F)F)cc1` showed a half-life in [2] of 1.9 h. Besides, in [3], the Kp came to 3. Also, the Cmax in [4] amounted to 20 ng/mL. The Vd in data set [5] turned out to be 12 L/kg. In data set [6], this molecule had a bioavailability of 7%. This molecule also gave a clearance in data set [7] of 73.3 mL/min/kg.
For the molecule `CC1(O)CCc2cccc(Nc3ncc(-c4ccc(C(F)(F)F)cc4)o3)c2C1` (stereo unspecified), the IC50 in data set [1] was 840 nM.
For the molecule `FC(F)(F)c1ccc(-c2cnc(Nc3cccc4cnccc34)o2)cc1`, the IC50 in data set [1] is 229 nM.
Take `CC(C)c1nc(Nc2cccc3c2CC(O)CC3)oc1-c1ccc(C(F)(F)F)cc1` (stereo unspecified): the IC50 in data set [1] was found to be 114 nM.
For the molecule `OC1CCc2cccc(Nc3nc(-c4ccc(F)cc4)c(-c4ccc(C(F)(F)F)cc4)o3)c2C1` (stereo unspecified), the Kp in data set [3] came to 0.21. For the same molecule, the IC50 in data set [1] was determined as 1.3 nM.
Take `OC1CCc2cccc(Nc3nc(-c4ccccc4)co3)c2C1` (stereo unspecified): in data set [1], the IC50 worked out at 864 nM.
`OC1CCc2cccc(Nc3ncc(-c4ccc(N5CCCC5)cc4)o3)c2C1` (stereo unspecified): the IC50 in [1] was 101 nM.
In data set [2], `OC1CCc2cccc(Nc3ncc(-c4ccc(C(F)(F)F)cc4)o3)c2C1` (stereo unspecified) showed a half-life of 0.7 h. In addition, in data set [1], the IC50 turned out to be 8.3 nM. In data set [4], the Cmax is 23 ng/mL. Also, the Vd in data set [5] came out at 5.4 L/kg. Further, in [6], the bioavailability worked out at 5%. The clearance in data set [7] is 85 mL/min/kg.
In the case of `Cc1cccc(-c2cnc(Nc3cccc4c3CC(O)CC4)o2)c1` (stereo unspecified), the IC50 in data set [1] was 157 nM.
The molecule `Cc1nc(Nc2cccc3c2C[C@H](O)CC3)oc1-c1ccc(C(F)(F)F)cc1` had a half-life in data set [2] of 3.8 h. For the same molecule, the Activity result with Salmonella typhimurium was “Non-toxic”; with Rattus norvegicus [8], 52%; in the data set on Canis familiaris it was “Non-toxic”. Moreover, the Kp in data set [3] worked out at 3. The “inhibition (INH)” value in data set [9] and in data set [10] was “Not Active” in each case. The same molecule registered a Cmax in data set [4] of 130 ng/mL. In addition, the Vd in [5] worked out at 6.8 L/kg. In data set [6], this molecule yielded a bioavailability of 52%. In addition, the IC50 in data set [11] is above 100000 nM; in data set [12], 44000 nM; in data set [13], 37000 nM; in data set [14], above 100000 nM. For the same molecule, in [7], the clearance is 20 mL/min/kg. In the data set with Rattus norvegicus [15], this molecule had an ED50 of 14 µmol/kg.
Consider `N#Cc1ccc(-c2nc(Nc3cccc4c3CC(O)CC4)oc2-c2ccc(C(F)(F)F)cc2)cc1` (stereo unspecified), for which the Kp in data set [3] was 0.13. The IC50 in data set [1] amounted to 2 nM.
As for `FC(F)(F)c1ccc(-c2cnc(Nc3cccc4[nH]ncc34)o2)cc1`, the IC50 in [1] is 101 nM.
Same read-out and setting: the value for `OC1CCc2cccc(Nc3nc(Br)c(-c4ccc(C(F)(F)F)cc4)o3)c2C1` (stereo unspecified) was 9 nM; that for `NC1CCc2cccc(Nc3ncc(-c4ccc(C(F)(F)F)cc4)o3)c2C1` (stereo unspecified) was 327 nM.
Take `CN(c1ncc(-c2ccc(C(F)(F)F)cc2)o1)c1cccc2c1CC(O)CC2` (stereo unspecified): the IC50 in [1] is 277 nM.
Consider `CCc1nc(Nc2cccc3c2CC(O)CC3)oc1-c1ccc(C(F)(F)F)cc1` (stereo unspecified), for which the Kp in data set [3] came out at 3.7. For the same molecule, the IC50 in [1] worked out at 2.1 nM.
Regarding `OC1CCc2cccc(Nc3ncc(-c4ccc(Cl)cc4)o3)c2C1` (stereo unspecified), in [1], the IC50 worked out at 15 nM.
For `OC1CCc2cccc(Nc3ncc(-c4ccccc4)o3)c2C1` (stereo unspecified), the IC50 in [1] turned out to be 187 nM.
As for `COc1ccc(-c2cnc(Nc3cccc4c3CC(O)CC4)o2)cc1` (stereo unspecified), the IC50 in data set [1] is 81 nM.
Take `Cc1nc(Nc2cccc3c2CC(O)CC3)oc1-c1ccc(C(F)(F)F)cc1` (stereo unspecified): the half-life in [2] was 2.8 h. In [3], the Kp is 3. In data set [4], the Cmax is 96 ng/mL. Besides, the Vd in data set [5] was found to be 10 L/kg. Moreover, the bioavailability in data set [6] was 33%. In [7], the clearance is 40 mL/min/kg.

These data come from ChEMBL document CHEMBL1177639, “Synthesis and biological evaluation of 5-substituted and 4,5-disubstituted-2-arylamino oxazole TRPV1 antagonists” (Bioorg Med Chem, 2010).
